The results in this text go back to the M2OR odorant receptor database.

Settings in all cases: stereoisomer not certain
Assay [1] addresses T1, OR1G1 (Homo sapiens) (UniProt P47890).
T1 sequence (whole entry): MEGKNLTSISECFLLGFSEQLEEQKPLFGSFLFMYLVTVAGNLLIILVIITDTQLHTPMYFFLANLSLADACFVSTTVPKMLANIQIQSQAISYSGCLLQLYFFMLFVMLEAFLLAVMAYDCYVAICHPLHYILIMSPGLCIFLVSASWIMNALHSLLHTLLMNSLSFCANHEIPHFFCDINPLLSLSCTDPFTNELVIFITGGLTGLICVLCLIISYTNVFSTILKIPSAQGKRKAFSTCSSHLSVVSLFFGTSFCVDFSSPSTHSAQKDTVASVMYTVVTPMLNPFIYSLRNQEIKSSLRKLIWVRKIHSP
The procedure, abridged: (§1)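 Assay methods differ from source to source, frequently being transient luciferase assays in mammalian cell lines. For each receptor–molecule pair, the label responsive (active) applies when the original authors judged the measured signal statistically different from baseline, and non-responsive (inactive) applies otherwise.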

Assay [2] has as its target T2, OR1F12P (Homo sapiens) (UniProt Q8NHA8).
T2 sequence (whole entry): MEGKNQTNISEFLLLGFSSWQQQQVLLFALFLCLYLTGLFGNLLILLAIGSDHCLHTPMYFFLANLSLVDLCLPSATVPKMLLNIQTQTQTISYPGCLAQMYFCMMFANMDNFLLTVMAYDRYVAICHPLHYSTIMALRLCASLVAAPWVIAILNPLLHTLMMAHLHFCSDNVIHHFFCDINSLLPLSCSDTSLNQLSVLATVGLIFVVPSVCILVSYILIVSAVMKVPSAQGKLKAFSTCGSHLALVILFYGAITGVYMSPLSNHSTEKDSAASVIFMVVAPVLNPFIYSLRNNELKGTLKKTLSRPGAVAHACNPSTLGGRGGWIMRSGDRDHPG
The procedure, abridged:
as §1

The subject of assay [3] is T3, OR1F1.
T3 sequence (whole entry): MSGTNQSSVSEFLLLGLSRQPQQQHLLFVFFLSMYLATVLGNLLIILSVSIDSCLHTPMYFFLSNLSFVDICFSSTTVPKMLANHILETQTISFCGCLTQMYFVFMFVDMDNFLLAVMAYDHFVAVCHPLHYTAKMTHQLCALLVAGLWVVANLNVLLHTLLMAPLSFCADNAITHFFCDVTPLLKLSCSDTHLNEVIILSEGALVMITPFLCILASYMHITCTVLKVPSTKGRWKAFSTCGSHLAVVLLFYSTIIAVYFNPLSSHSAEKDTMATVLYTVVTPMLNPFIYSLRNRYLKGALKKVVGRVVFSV
The procedure, abridged: as §1

For assay [4], the target named is T4, OR1I1 (Homo sapiens) (UniProt O60431).
T4 sequence (whole entry): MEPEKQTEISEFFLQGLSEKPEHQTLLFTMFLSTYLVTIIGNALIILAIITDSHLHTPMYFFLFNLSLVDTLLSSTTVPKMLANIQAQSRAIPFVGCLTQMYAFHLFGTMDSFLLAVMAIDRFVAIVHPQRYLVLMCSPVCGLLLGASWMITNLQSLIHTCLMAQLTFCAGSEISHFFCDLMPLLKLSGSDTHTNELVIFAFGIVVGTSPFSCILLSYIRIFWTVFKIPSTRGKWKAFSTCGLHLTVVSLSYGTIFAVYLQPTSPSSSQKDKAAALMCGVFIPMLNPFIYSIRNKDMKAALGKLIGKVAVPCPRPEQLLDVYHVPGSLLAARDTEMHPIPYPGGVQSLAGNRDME
The procedure, abridged: as §1

Assay [5] addresses T5, OR1J1 (Homo sapiens) (UniProt Q8NGS3).
T5 sequence (whole entry): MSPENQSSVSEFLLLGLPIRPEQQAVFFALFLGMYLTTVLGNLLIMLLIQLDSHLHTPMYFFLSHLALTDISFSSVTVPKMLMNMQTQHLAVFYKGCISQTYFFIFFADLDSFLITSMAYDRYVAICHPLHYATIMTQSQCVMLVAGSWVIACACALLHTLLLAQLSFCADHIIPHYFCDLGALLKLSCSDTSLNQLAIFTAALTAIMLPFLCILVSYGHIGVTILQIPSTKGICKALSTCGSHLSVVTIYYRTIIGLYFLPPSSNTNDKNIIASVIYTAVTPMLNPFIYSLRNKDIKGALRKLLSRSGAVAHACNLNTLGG
In outline: as §1

The target in assay [6] is T6, OR1J2 (Homo sapiens) (UniProt Q8NGS2).
T6 sequence (whole entry): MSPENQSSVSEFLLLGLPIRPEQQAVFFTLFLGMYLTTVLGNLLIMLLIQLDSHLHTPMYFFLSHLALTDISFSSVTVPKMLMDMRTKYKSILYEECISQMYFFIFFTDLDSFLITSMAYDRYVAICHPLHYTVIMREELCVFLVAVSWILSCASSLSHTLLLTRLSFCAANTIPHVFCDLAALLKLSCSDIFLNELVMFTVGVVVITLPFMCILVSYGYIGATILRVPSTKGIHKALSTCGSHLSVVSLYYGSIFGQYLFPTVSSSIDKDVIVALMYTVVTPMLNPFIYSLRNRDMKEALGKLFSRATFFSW
In outline:
as §1

Assay [7] concerns the target T7, OR1J4 (Homo sapiens) (UniProt Q8NGS1).
T7 sequence (whole entry): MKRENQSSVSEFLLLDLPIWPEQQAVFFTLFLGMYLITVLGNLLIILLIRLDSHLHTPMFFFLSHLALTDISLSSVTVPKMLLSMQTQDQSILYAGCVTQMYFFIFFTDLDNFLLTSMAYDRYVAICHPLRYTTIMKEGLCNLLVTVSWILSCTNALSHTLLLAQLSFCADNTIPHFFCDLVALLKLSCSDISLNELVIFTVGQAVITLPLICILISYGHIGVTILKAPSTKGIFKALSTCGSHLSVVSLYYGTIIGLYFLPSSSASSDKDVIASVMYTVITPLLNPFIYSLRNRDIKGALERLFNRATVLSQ
The procedure, abridged:
as §1

For assay [8], the target named is T8, OR1K1 (Homo sapiens) (UniProt Q8NGR3).
T8 sequence (whole entry): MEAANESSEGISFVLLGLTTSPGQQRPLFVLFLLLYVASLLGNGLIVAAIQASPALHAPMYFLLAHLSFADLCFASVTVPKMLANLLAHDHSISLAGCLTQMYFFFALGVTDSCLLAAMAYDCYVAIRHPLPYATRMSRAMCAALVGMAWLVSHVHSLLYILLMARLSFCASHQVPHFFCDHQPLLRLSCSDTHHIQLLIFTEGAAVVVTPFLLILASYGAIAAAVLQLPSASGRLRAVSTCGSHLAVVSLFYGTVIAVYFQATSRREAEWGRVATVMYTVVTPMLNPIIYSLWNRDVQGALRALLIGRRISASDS
In outline:
as §1

Assay [9] addresses T9, OR1L1 (Homo sapiens) (UniProt Q8NH94).
T9 sequence (whole entry): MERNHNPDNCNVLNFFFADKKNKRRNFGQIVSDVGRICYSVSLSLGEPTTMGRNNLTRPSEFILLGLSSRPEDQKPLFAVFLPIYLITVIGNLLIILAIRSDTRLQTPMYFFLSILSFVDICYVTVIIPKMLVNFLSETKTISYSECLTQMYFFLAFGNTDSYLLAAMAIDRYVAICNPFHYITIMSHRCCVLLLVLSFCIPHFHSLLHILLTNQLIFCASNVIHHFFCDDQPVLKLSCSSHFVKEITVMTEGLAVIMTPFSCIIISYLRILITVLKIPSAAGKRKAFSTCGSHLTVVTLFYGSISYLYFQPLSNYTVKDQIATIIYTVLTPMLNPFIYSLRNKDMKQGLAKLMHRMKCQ
In outline:
as §1

Assay [10] deals with T10, OR1L3 (Homo sapiens) (UniProt Q8NH93).
T10 sequence (whole entry): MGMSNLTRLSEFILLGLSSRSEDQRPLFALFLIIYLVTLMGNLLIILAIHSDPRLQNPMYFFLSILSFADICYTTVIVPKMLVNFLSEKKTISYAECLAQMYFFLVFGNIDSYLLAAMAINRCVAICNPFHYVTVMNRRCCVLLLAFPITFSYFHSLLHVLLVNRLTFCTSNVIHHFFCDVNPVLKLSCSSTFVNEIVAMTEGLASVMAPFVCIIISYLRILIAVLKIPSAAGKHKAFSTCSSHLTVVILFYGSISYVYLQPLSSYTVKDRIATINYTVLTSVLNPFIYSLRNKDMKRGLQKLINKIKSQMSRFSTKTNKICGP
The procedure, abridged: as §1

Assay [11] has as its target T11, OR1L4 (Homo sapiens) (UniProt Q8NGR5).
T11 sequence (whole entry): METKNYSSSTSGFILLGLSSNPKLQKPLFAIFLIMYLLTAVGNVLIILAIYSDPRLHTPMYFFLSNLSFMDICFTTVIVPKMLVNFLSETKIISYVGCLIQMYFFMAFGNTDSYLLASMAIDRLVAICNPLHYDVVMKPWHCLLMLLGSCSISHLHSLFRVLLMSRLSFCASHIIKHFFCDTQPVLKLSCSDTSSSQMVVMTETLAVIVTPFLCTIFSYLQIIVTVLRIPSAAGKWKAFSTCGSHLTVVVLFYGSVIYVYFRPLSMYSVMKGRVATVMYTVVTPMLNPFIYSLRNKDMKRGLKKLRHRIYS
The procedure, abridged:
as §1

The test system of assay [12] is T12, OR1L4.
T12 sequence (whole entry): T11 sequence (whole entry) with G234R
The procedure, abridged:
as §1

Assay [13] has as its target T13, OR1L6 (Homo sapiens) (UniProt Q8NGR2).
T13 sequence (whole entry): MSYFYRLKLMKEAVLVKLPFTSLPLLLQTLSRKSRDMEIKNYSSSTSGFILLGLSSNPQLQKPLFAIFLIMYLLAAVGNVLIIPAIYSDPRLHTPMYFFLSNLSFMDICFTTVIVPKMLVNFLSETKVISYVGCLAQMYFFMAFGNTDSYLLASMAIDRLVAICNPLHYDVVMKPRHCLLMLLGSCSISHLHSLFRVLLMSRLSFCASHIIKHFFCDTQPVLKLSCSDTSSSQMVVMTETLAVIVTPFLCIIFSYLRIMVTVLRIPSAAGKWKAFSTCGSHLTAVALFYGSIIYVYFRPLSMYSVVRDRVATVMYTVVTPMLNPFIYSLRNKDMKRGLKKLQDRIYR
In outline:
as §1

The target of assay [14] is T14, OR1L8 (Homo sapiens) (UniProt Q8NGR8).
T14 sequence (whole entry): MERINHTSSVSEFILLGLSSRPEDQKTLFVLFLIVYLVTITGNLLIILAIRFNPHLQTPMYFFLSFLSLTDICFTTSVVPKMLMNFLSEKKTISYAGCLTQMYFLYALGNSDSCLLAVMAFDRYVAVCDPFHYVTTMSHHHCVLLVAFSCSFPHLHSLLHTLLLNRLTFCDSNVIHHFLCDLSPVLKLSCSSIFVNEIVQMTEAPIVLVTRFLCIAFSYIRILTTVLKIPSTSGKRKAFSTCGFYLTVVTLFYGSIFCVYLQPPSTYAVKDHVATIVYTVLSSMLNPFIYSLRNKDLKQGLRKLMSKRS
In outline:
as §1

Assay [15] concerns T15, OR1L8 T27P R211P.
T15 sequence (whole entry): T14 sequence (whole entry) with T27P, R211P
In outline: as §1

Assay [16] concerns the target T16, OR1M1 (Homo sapiens) (UniProt Q8NGA1).
T16 sequence (whole entry): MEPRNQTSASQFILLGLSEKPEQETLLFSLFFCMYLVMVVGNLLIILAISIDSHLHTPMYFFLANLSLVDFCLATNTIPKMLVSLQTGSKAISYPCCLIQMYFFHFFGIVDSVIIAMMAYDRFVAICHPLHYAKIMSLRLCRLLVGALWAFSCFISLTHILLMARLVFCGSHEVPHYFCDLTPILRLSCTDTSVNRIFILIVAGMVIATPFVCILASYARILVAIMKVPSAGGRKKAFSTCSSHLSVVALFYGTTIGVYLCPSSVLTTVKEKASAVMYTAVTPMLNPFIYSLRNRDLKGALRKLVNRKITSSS
In outline: as §1

Assay [17] has as its target T17, OR1N1 (Homo sapiens) (UniProt Q8NGS0).
T17 sequence (whole entry): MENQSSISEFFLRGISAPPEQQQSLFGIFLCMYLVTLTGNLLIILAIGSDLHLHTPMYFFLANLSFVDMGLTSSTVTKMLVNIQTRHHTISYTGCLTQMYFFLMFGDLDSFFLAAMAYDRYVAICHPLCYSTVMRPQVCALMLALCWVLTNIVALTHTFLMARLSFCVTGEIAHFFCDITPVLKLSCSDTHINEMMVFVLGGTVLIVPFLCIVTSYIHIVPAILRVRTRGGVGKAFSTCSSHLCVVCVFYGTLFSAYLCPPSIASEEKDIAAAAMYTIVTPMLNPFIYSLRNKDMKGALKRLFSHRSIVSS
In outline:
as §1

Assay [18] deals with T18, OR1N2 W37R.
T18 sequence (whole entry): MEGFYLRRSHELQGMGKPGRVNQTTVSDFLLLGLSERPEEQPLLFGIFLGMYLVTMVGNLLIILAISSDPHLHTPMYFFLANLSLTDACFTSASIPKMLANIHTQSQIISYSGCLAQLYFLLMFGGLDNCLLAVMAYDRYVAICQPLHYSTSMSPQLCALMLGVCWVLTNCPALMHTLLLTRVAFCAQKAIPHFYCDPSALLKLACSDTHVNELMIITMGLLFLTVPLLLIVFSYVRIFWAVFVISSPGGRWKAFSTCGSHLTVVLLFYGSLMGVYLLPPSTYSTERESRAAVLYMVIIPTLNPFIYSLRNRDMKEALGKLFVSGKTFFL
In outline: as §1

Changes are numbered by the printed parent chain.

For the compound `CCCCCCC1CCC(=O)O1` (stereo unspecified), the “odorant receptor agonist call” value in assay [1] is “active”.

`CCCC(=O)OCC`: the “odorant receptor agonist call” value in [1] is “active”.

With `CCCCCCC=CCCC=O`, the “odorant receptor agonist call” value in assay [2], in [3], in assay [1], in assay [4], in assay [5] and in [6] was “inactive” in each case. The “odorant receptor agonist call” value in assay [7], in [8], in assay [9], in assay [10], in assay [11] and in [12] was “inactive” each time. The “odorant receptor agonist call” value in [13], in assay [14], in assay [15], in [16], in assay [17] and in [18] was “inactive” each time.

`CCCCCC(O)CC` (stereo unspecified): the “odorant receptor agonist call” value in [1] was “active”.

Take `CCOC(=O)C(C)C`: the “odorant receptor agonist call” value in assay [1] was “inactive”.

Regarding `CCCCCC(=O)OC`, the “odorant receptor agonist call” value in [1] is “inactive”.

On to `c1cscn1`, for which the “odorant receptor agonist call” value in [1] is “active”.

As to `CCCCCCCCC(=O)OC`, the “odorant receptor agonist call” value in [1] is “active”.

For the compound `O=C([O-])CCCCCCCC(=O)[O-].[H+].[H+]`, in assay [17], the “odorant receptor agonist call” value was “inactive”.
